Measured values reported in PMC10286098 (ACS Omega, 2023).
pIC50: −log10 of the molar value. Like-named read-outs stand apart in the source and are kept apart here.

What was measured:
MRC-5 cells = details: MRC-5 normal lung cells, WST-1, mean ± standard error
hDHODH = hDHODH (Homo sapiens, UniProt Q02127); test: hDHODH fluorescence-based; assay type: biochemical; details: for pIC50: IC50 over hDHODH, fluorescence-based assay, 10-dose, 3-fold dilution from 10 μM; for fold of the reported DHODH inhibitory activity of Leflunomide: versus Leflunomide 600 nM
hDHODH, sequence (Q02127 whole entry): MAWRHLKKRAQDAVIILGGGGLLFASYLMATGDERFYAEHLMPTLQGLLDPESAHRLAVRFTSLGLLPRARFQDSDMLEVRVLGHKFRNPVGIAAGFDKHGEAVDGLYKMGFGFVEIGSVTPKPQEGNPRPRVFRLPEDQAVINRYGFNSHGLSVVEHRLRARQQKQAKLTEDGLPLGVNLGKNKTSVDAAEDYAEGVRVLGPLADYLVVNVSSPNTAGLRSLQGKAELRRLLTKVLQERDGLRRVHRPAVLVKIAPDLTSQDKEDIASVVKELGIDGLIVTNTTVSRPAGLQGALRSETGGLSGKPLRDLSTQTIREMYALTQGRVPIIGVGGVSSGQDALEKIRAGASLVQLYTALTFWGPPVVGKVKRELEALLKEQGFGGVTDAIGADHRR
Method in brief: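 Contract-run assay in which human DHODH oxidizes L-DHO to orotate, coupled to resazurin conversion to resorufin. Test compounds were run as 10 doses in singlet, with 3-fold dilutions from 10 μM. Reactions ran 60 min at room temperature. Orotate stop mix (5 mM final) was added, then resorufin fluorescence was read.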

[1] = A549 cells, WST-1, 24 h, mean ± standard error
[2] = H1975 cells, WST-1, 24 h, mean ± standard error
[3] = H1299 cells, WST-1, 24 h, mean ± standard error

Structure (SMILES)	TC50 (A549 cells; [1])	TC50 (H1975 cells; [2])	TC50 (H1299 cells; [3])	TC50 (A549 cells)	TC50 (H1975 cells)	TC50 (MRC-5 cells)	TC50 (H1299 cells)	decrease of cell viability (A549 cells; A549, 100 μM, 24 h, preliminary screening (Figure S1))	decrease of cell viability (H1975 cells; H1975, 100 μM, 24 h, preliminary screening (Figure S1))	decrease of cell viability (H1299 cells; H1299, 100 μM, 24 h, preliminary screening (Figure S1))	pIC50 (hDHODH)	fold of the reported DHODH inhibitory activity of Leflunomide (hDHODH)
COc1ccc(-c2ccc3[nH]cc(C(=O)Nc4cccc(C(F)(F)F)c4)c3c2)cc1 [4b, 5-(4-Methoxyphenyl)-N-(3-(trifluoromethyl)phenyl)-1H-indole-3-carboxamide]	17 ± 0.5 µM	35 ± 4.0 µM	17 ± 0.3 µM									
O=C(Nc1cccc(C(F)(F)F)c1)c1c[nH]c2ccc(Nc3ccc(O)cc3)cc12 [5a, 5-((4-Hydroxyphenyl)amino)-N-(3-(trifluoromethyl)phenyl)-1H-indole-3-carboxamide]	32 ± 0.9 µM	33 ± 2.0 µM	33 ± 0.7 µM									
O=C(Nc1cccc(C(F)(F)F)c1)c1c[nH]c2ccc(Nc3cccc([N+](=O)[O-])c3)cc12 [5d, 5-((3-Nitrophenyl)amino)-N-(3-(trifluoromethyl)phenyl)-1H-indole-3-carboxamide]	16 ± 0.4 µM	29 ± 4.0 µM	18 ± 0.5 µM									
Cc1oncc1C(=O)Nc1ccc(C(F)(F)F)cc1 [Leflunomide, reference compound]				100 < TC50 <300 μM	100 < μM	300 < μM	300 < μM					
CNC(=O)c1cc(Oc2ccc(NC(=O)Nc3ccc(Cl)c(C(F)(F)F)c3)c(F)c2)ccn1 [Regorafenib, reference compound]	13 ± 0.8 µM	16 ± 0.5 µM	10 ± 0.4 µM			18 ± 2.0 µM		more than 50%	more than 50%	more than 50%		
O=C(Nc1cccc(C(F)(F)F)c1)c1c[nH]c2ccc(Br)cc12 [compound 3, 5-Bromo-N-(3-(trifluoromethyl)phenyl)-1H-indole-3-carboxamide]	22 ± 1.0 µM	28 ± 2.0 µM	27 ± 0.8 µM			45 ± 8.0 µM					6.71	3 fold
O=C(Nc1cccc(C(F)(F)F)c1)c1c[nH]c2ccc(-c3cccc(CN4CCOCC4)c3)cc12 [compound 4a, 5-(3-(Morpholinomethyl)phenyl)-N-(3-(trifluoromethyl)phenyl)-1H-indole-3-carboxamide]	13 ± 0.3 µM	23 ± 2.0 µM	13 ± 0.1 µM			17 ± 3.0 µM					5.92	
COc1ccc(Nc2ccc3[nH]cc(C(=O)Nc4cccc(C(F)(F)F)c4)c3c2)cc1OC [compound 5b, 5-((3,4-Dimethoxyphenyl)amino)-N-(3-(trifluoromethyl)phenyl)-1H-indole-3-carboxamide]	19 ± 0.4 µM	25 ± 5.0 µM	16 ± 0.6 µM									
O=C(Nc1cccc(C(F)(F)F)c1)c1c[nH]c2ccc(Nc3ccc([N+](=O)[O-])cc3)cc12 [compound 5c, 5-((4-Nitrophenyl)amino)-N-(3-(trifluoromethyl)phenyl)-1H-indole-3-carboxamide]	11 ± 0.5 µM	15 ± 1.0 µM	11 ± 0.3 µM			17 ± 0.3 µM					6.38	1.5 fold
